Columns and labels:
Type in all cases: functional
[1] = system: Streptococcus pneumoniae; test: Antimicrobial activity against extended spectrum beta-lactamases-producing Streptococcus pneumoniae 10-1 after 18-24 hrs by two-fold serial dilution method
Method in brief: (§1)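 Agar-medium twofold serial dilution against Gram-positive and Gram-negative strains; MIC taken as the lowest compound concentration giving complete inhibition of bacterial growth after incubation at 35 °C for 18-24 h.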

[2] = system: Escherichia coli; test: Antimicrobial activity against extended spectrum beta-lactamases-producing Escherichia coli 10-2 after 18-24 hrs by two-fold serial dilution method; method in brief: as §1
[3] = system: Staphylococcus aureus; test: Antimicrobial activity against extended spectrum beta-lactamases-producing methicillin-resistant Staphylococcus aureus 10-11 after 18-24 hrs by two-fold serial dilution method
Method in brief: (§2)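 Agar twofold serial dilution MIC against clinical isolates. MIC was taken as the lowest concentration giving complete inhibition of bacterial growth after incubation at 35 °C for 18-24 h.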

[4] = system: Staphylococcus epidermidis; test: Antimicrobial activity against extended spectrum beta-lactamases-producing methicillin-sensitive Staphylococcus epidermidis 10-13 after 18-24 hrs by two-fold serial dilution method; method in brief: as §1
[5] = system: Escherichia coli; test: Antimicrobial activity against Escherichia coli 10-1 after 18-24 hrs by two-fold serial dilution method; method in brief: as §1
[6] = system: Enterococcus faecium; test: Antimicrobial activity against Enterococcus faecium 10-5 after 18-24 hrs by two-fold serial dilution method; method in brief: as §1
[7] = system: Staphylococcus aureus; test: Antimicrobial activity against Staphylococcus aureus ATCC […] after 18-24 hrs by two-fold serial dilution method; method in brief: as §1
[8] = system: Staphylococcus aureus; test: Antimicrobial activity against extended spectrum beta-lactamases-producing methicillin-sensitive Staphylococcus aureus 10-14 after 18-24 hrs by two-fold serial dilution method; method in brief: as §1
[9] = system: Staphylococcus aureus; test: Antimicrobial activity against extended spectrum beta-lactamases-producing methicillin-sensitive Staphylococcus aureus 10-13 after 18-24 hrs by two-fold serial dilution method; method in brief: as §1
[10] = system: Enterococcus faecalis; test: Antimicrobial activity against Enterococcus faecalis 10-7 after 18-24 hrs by two-fold serial dilution method; method in brief: as §1
[11] = system: Staphylococcus epidermidis; test: Antimicrobial activity against extended spectrum beta-lactamases-producing methicillin-sensitive Staphylococcus epidermidis 10-15 after 18-24 hrs by two-fold serial dilution method; method in brief: as §1
[12] = system: Enterococcus faecium; test: Antimicrobial activity against Enterococcus faecium 10-9 after 18-24 hrs by two-fold serial dilution method; method in brief: as §1
[13] = system: Pseudomonas aeruginosa; test: Antimicrobial activity against extended spectrum beta-lactamases-producing Pseudomonas aeruginosa 10-5 after 18-24 hrs by two-fold serial dilution method; method in brief: as §1
[14] = system: Pseudomonas aeruginosa; test: Antimicrobial activity against extended spectrum beta-lactamases-producing Pseudomonas aeruginosa 10-20 after 18-24 hrs by two-fold serial dilution method; method in brief: as §1
[15] = system: Enterococcus faecalis; test: Antimicrobial activity against Enterococcus faecalis 10-5 after 18-24 hrs by two-fold serial dilution method; method in brief: as §1
[16] = system: Streptococcus pneumoniae; test: Antimicrobial activity against extended spectrum beta-lactamases-producing Streptococcus pneumoniae 10-4 after 18-24 hrs by two-fold serial dilution method; method in brief: as §1
[17] = system: Enterococcus faecalis; test: Antimicrobial activity against Enterococcus faecalis 10-6 after 18-24 hrs by two-fold serial dilution method; method in brief: as §1
[18] = system: Klebsiella pneumoniae; test: Antimicrobial activity against extended spectrum beta-lactamases-producing Klebsiella pneumoniae 10-1 after 18-24 hrs by two-fold serial dilution method; method in brief: as §1
[19] = system: Staphylococcus aureus; test: Antimicrobial activity against extended spectrum beta-lactamases-producing methicillin-resistant Staphylococcus aureus 10-15 after 18-24 hrs by two-fold serial dilution method; method in brief: as §2
[20] = system: Klebsiella pneumoniae; test: Antimicrobial activity against extended spectrum beta-lactamases-producing Klebsiella pneumoniae 10-2 after 18-24 hrs by two-fold serial dilution method; method in brief: as §1
[21] = system: Escherichia coli; test: Antimicrobial activity against extended spectrum beta-lactamases-producing Escherichia coli 10-4 after 18-24 hrs by two-fold serial dilution method; method in brief: as §1
[22] = system: Pseudomonas aeruginosa; test: Antimicrobial activity against extended spectrum beta-lactamases-producing Pseudomonas aeruginosa 10-9 after 18-24 hrs by two-fold serial dilution method; method in brief: as §1
[23] = system: Klebsiella pneumoniae; test: Antimicrobial activity against extended spectrum beta-lactamases-producing Klebsiella pneumoniae 10-3 after 18-24 hrs by two-fold serial dilution method; method in brief: as §1
[24] = system: Klebsiella pneumoniae; test: Antimicrobial activity against Klebsiella pneumoniae 10-3 after 18-24 hrs by two-fold serial dilution method; method in brief: as §1
[25] = system: Klebsiella pneumoniae; test: Antimicrobial activity against Klebsiella pneumoniae 10-2 after 18-24 hrs by two-fold serial dilution method; method in brief: as §1
[26] = system: Staphylococcus epidermidis; test: Antimicrobial activity against extended spectrum beta-lactamases-producing methicillin-resistant Staphylococcus epidermidis 10-10 after 18-24 hrs by two-fold serial dilution method; method in brief: as §2
[27] = system: Escherichia coli; test: Antimicrobial activity against extended spectrum beta-lactamases-producing Escherichia coli 10-3 after 18-24 hrs by two-fold serial dilution method; method in brief: as §1
[28] = system: Pseudomonas aeruginosa; test: Antimicrobial activity against extended spectrum beta-lactamases-producing Pseudomonas aeruginosa 10-18 after 18-24 hrs by two-fold serial dilution method; method in brief: as §1
[29] = system: Staphylococcus epidermidis; test: Antimicrobial activity against extended spectrum beta-lactamases-producing methicillin-sensitive Staphylococcus epidermidis 10-11 after 18-24 hrs by two-fold serial dilution method; method in brief: as §1
[30] = system: Klebsiella pneumoniae; test: Antimicrobial activity against Klebsiella pneumoniae 10-4 after 18-24 hrs by two-fold serial dilution method; method in brief: as §1
[31] = system: Escherichia coli; test: Antimicrobial activity against Escherichia coli ATCC 25922 after 18-24 hrs by two-fold serial dilution method; method in brief: as §1
[32] = system: Escherichia coli; test: Antimicrobial activity against Escherichia coli 10-2 after 18-24 hrs by two-fold serial dilution method; method in brief: as §1
[33] = system: Escherichia coli; test: Antimicrobial activity against Escherichia coli 10-3 after 18-24 hrs by two-fold serial dilution method; method in brief: as §1
[34] = system: Pseudomonas aeruginosa; test: Antimicrobial activity against extended spectrum beta-lactamases-producing Pseudomonas aeruginosa 10-15 after 18-24 hrs by two-fold serial dilution method; method in brief: as §1
[35] = system: Pseudomonas aeruginosa; test: Antimicrobial activity against Pseudomonas aeruginosa 10-12 after 18-24 hrs by two-fold serial dilution method; method in brief: as §1
[36] = system: Staphylococcus epidermidis; test: Antimicrobial activity against extended spectrum beta-lactamases-producing methicillin-resistant Staphylococcus epidermidis 10-13 after 18-24 hrs by two-fold serial dilution method; method in brief: as §2

Structure (SMILES)	MIC [1]	MIC [2]	MIC [3]	MIC [4]	MIC [5]	MIC [6]	MIC [7]	MIC [8]	MIC [9]	MIC [10]	MIC [11]	MIC [12]	MIC [13]	MIC [14]	MIC [15]	MIC [16]	MIC [17]	MIC [18]	MIC [19]	MIC [20]	other results
CS(=O)(=O)O.NCC1CN(c2nc3c(cc2F)c(=O)c(C(=O)O)cn3C2CC2)C/C1=N\OCc1ccc2c(c1)OCO2 (racemic)	1 µg/mL	> 128 µg/mL	1 µg/mL	1 µg/mL	32 µg/mL	4 µg/mL	0.06 µg/mL	0.03 µg/mL	0.5 µg/mL	1 µg/mL	4 µg/mL	4 µg/mL	8 µg/mL	0.25 µg/mL	0.5 µg/mL	2 µg/mL	2 µg/mL	128 µg/mL	0.5 µg/mL	> 128 µg/mL	MIC [21]: 2 µg/mL; MIC [22]: 4 µg/mL; MIC [23]: 128 µg/mL; MIC [24]: 2 µg/mL; MIC [25]: 2 µg/mL; MIC [26]: 1 µg/mL; MIC [27]: 16 µg/mL; MIC [28]: 2 µg/mL; MIC [29]: 2 µg/mL; MIC [30]: > 128 µg/mL; MIC [31]: 0.125 µg/mL; MIC [32]: 2 µg/mL; MIC [33]: 8 µg/mL; MIC [34]: 4 µg/mL; MIC [35]: 0.06 µg/mL; MIC [36]: 0.5 µg/mL
COc1cc(CO/N=C2\CN(c3nc4c(cc3F)c(=O)c(C(=O)O)cn4C3CC3)CC2CN)cc(OC)c1OC.CS(=O)(=O)O (racemic)	1 µg/mL	> 128 µg/mL	2 µg/mL	2 µg/mL	128 µg/mL	8 µg/mL	0.125 µg/mL	0.125 µg/mL	1 µg/mL	2 µg/mL	8 µg/mL	8 µg/mL	8 µg/mL	0.5 µg/mL	1 µg/mL	8 µg/mL	4 µg/mL	> 128 µg/mL	0.25 µg/mL	> 128 µg/mL	MIC [21]: 8 µg/mL; MIC [22]: 8 µg/mL; MIC [23]: > 128 µg/mL; MIC [24]: 8 µg/mL; MIC [25]: > 128 µg/mL; MIC [26]: 2 µg/mL; MIC [27]: 16 µg/mL; MIC [28]: 4 µg/mL; MIC [29]: 8 µg/mL; MIC [30]: > 128 µg/mL; MIC [31]: 0.5 µg/mL; MIC [32]: 16 µg/mL; MIC [33]: 16 µg/mL; MIC [34]: 8 µg/mL; MIC [35]: 0.125 µg/mL; MIC [36]: 0.5 µg/mL
COc1ccc(CO/N=C2\CN(c3nc4c(cc3F)c(=O)c(C(=O)O)cn4C3CC3)CC2CN)c(Cl)c1OC.CS(=O)(=O)O (racemic)	0.5 µg/mL	> 128 µg/mL	1 µg/mL	0.03 µg/mL	> 128 µg/mL	4 µg/mL	0.008 µg/mL	0.015 µg/mL	0.015 µg/mL	2 µg/mL	1 µg/mL	4 µg/mL	16 µg/mL	16 µg/mL	0.25 µg/mL	0.06 µg/mL	4 µg/mL	> 128 µg/mL	0.25 µg/mL	> 128 µg/mL	MIC [21]: 4 µg/mL; MIC [22]: 8 µg/mL; MIC [23]: > 128 µg/mL; MIC [24]: 8 µg/mL; MIC [25]: > 128 µg/mL; MIC [26]: 0.5 µg/mL; MIC [27]: > 128 µg/mL; MIC [28]: 16 µg/mL; MIC [29]: 0.25 µg/mL; MIC [30]: > 128 µg/mL; MIC [31]: 0.25 µg/mL; MIC [32]: 32 µg/mL; MIC [33]: 16 µg/mL; MIC [34]: 32 µg/mL; MIC [35]: 16 µg/mL; MIC [36]: 0.5 µg/mL
COc1ccc(CO/N=C2\CN(c3nc4c(cc3F)c(=O)c(C(=O)O)cn4C3CC3)CC2CN)c([N+](=O)[O-])c1OC.CS(=O)(=O)O (racemic)	1 µg/mL	> 128 µg/mL	2 µg/mL	1 µg/mL	> 128 µg/mL	4 µg/mL	0.06 µg/mL	0.06 µg/mL	1 µg/mL	2 µg/mL	4 µg/mL	4 µg/mL	8 µg/mL	0.25 µg/mL	1 µg/mL	4 µg/mL	4 µg/mL	> 128 µg/mL	1 µg/mL	> 128 µg/mL	MIC [21]: 8 µg/mL; MIC [22]: 16 µg/mL; MIC [23]: > 128 µg/mL; MIC [24]: 8 µg/mL; MIC [25]: > 128 µg/mL; MIC [26]: 2 µg/mL; MIC [27]: > 128 µg/mL; MIC [28]: 8 µg/mL; MIC [29]: 4 µg/mL; MIC [30]: > 128 µg/mL; MIC [31]: 0.5 µg/mL; MIC [32]: 8 µg/mL; MIC [33]: 16 µg/mL; MIC [34]: 4 µg/mL; MIC [35]: 0.06 µg/mL; MIC [36]: 0.5 µg/mL
COc1ccc(CO/N=C2\CN(c3nc4c(cc3F)c(=O)c(C(=O)O)cn4C3CC3)CC2CN)cc1OC.CS(=O)(=O)O (racemic)	0.5 µg/mL	> 128 µg/mL	0.5 µg/mL	0.5 µg/mL	16 µg/mL	4 µg/mL	0.03 µg/mL	0.06 µg/mL	0.5 µg/mL	1 µg/mL	4 µg/mL	4 µg/mL	2 µg/mL	0.06 µg/mL	0.5 µg/mL	4 µg/mL	2 µg/mL	64 µg/mL	0.125 µg/mL	> 128 µg/mL	MIC [21]: 2 µg/mL; MIC [22]: 8 µg/mL; MIC [23]: > 128 µg/mL; MIC [24]: 4 µg/mL; MIC [25]: 128 µg/mL; MIC [26]: 0.5 µg/mL; MIC [27]: 16 µg/mL; MIC [28]: 4 µg/mL; MIC [29]: 2 µg/mL; MIC [30]: > 128 µg/mL; MIC [31]: 0.06 µg/mL; MIC [32]: 8 µg/mL; MIC [33]: 16 µg/mL; MIC [34]: 1 µg/mL; MIC [35]: 0.03 µg/mL; MIC [36]: 0.25 µg/mL
